Test [1] can be described thus: Binding affinity to poly[d(G-C)]2 DNA (unknown origin) assessed as hypochromicity by UV-vis titration method. An outline of the steps:
(§1)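 Titration was the same as the UV-vis binding titration: 6.7 µM ligand, 10 mM MES pH 6.25, 100 mM NaCl, 1 mM EDTA, 25°C. Hypochromicity was calculated as H% = (A383 free − A383 bound)/A383 free × 100.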

The subject of test [2] is Calf thymus DNA. The test can be described thus: Binding affinity to calf thymus DNA assessed as dissociation constant by stopped flow kinetics assay. The format is nucleic-acid assay, Bos taurus. The gist of the method: (§2)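 Dissociation was SDS-driven and measured by stopped-flow. Equal volumes of 1% SDS and ligand–DNA complex (ligand:bp 1:10) were mixed rapidly. Buffer was 10 mM MES pH 6.25 with 100 mM NaCl and 1 mM EDTA. Absorbance was recorded over time, and k_d was obtained by nonlinear fitting of the trace.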

The test system of test [3] is Calf thymus DNA. Nature of the test: Binding affinity to calf thymus DNA assessed as hypochromicity by UV-vis titration method. The format is nucleic-acid assay. The conditions noted are these: Bos taurus. The gist of the method:
as §1

The nature of test [4]: Binding affinity to poly[d(A-T)]2 DNA (unknown origin) assessed as hypochromicity by UV-vis titration method. An outline of the steps:
as §1

A short description of test [5]: Binding affinity to poly[d(A-T)]2 DNA (unknown origin) assessed as association constant by stopped flow kinetics assay. An outline of the steps: (§3)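 Ligand was mixed with DNA in a stopped-flow instrument, in 10 mM MES pH 6.25 with 0.1 M NaCl and 1 mM EDTA. Ligand to DNA base-pair ratio was 1:10. Absorbance was followed at the ligand maximum (383 nm). Traces were fitted to a single exponential, and apparent rate constants were plotted against DNA concentration.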

Test [6] concerns Calf thymus DNA. The test can be described thus: Binding affinity to calf thymus DNA assessed as change in entropy by thermodynamics analysis. The conditions noted are these: Bos taurus. The format is nucleic-acid assay. An outline of the steps: (§4)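 Binding constants for CT-DNA were obtained by UV-vis titration at 20–27.5°C in 10 mM MES pH 6.25 with 0.1 M NaCl and 1 mM EDTA. ΔH and ΔS were taken from a van't Hoff plot of lnK vs 1/T. ΔG at 25°C came from the Gibbs equation.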

A short description of test [7]: Binding affinity to poly[d(G-C)]2 DNA (unknown origin) assessed as dissociation constant by stopped flow kinetics assay. The gist of the method:
as §2

For test [8], the system named is Calf thymus DNA. Nature of the test: Binding affinity to calf thymus DNA assessed as change in enthalpy by thermodynamics analysis. The format is nucleic-acid assay. The conditions noted are these: Bos taurus. An outline of the steps: as §4
For test [9], the system named is Calf thymus DNA. The test can be described thus: Binding affinity to calf thymus DNA assessed as change in free energy at 25 degC by thermodynamics analysis. The format is nucleic-acid assay. To be noted: Bos taurus. The gist of the method:
as §4

Test [10] deals with Calf thymus DNA. The test can be described thus: Binding affinity to calf thymus DNA assessed as association constant by stopped flow kinetics assay. The format is nucleic-acid assay. The conditions noted are these: Bos taurus. The gist of the method:
as §3

Test [11] deals with Calf thymus DNA. Nature of the test: Binding affinity to calf thymus DNA assessed as delta(logK)/delta(log[Na+]) ratio at 0.05 to 0.125 M NaCl by UV-vis titration method. The format is nucleic-acid assay. The conditions noted are these: Bos taurus. The gist of the method: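 Binding constants for CT-DNA were measured by UV-vis Scatchard titration in 10 mM MES pH 6.25 with 1 mM EDTA at varied NaCl. The ratio is the slope of log K plotted against −log[Na+].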

A short description of test [12]: Binding affinity to poly[d(G-C)]2 DNA (unknown origin) assessed as association constant by stopped flow kinetics assay. An outline of the steps:
as §3

Test [13] in a line: Binding affinity to poly[d(A-T)]2 DNA (unknown origin) assessed as dissociation constant by stopped flow kinetics assay. The gist of the method: as §2
The next test has as its system Nucleic Acid. Nature of the test: Induction of DNA intercalation of pUC19 DNA assessed as compound level causing DNA re-supercoiling in presence of topoisomerase-1 incubated for 1 hr at 37 degC by electrophoresis method. The format is nucleic-acid assay. To be noted: Escherichia coli. The gist of the method: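 pUC19 (0.25 µg) was preincubated with 5 U topoisomerase I for 5 min at 37°C. Reaction buffer was 35 mM Tris-HCl pH 8.0, 72 mM KCl, 5 mM MgCl2, 5 mM DTT, 5 mM spermidine and 0.1% BSA. Ligand (2.0–50 µM) was then added for 1 h at 37°C. After SDS/proteinase K treatment, extraction and ethanol precipitation, DNA was run on 1% agarose in TAE (18 V, 3.5 h) and GelStar-stained.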

A short description of test [14]: Selectivity index, ratio of binding constant K for poly[d(A-T)]2 DNA (unknown origin) to binding constant K for poly[d(G-C)]2 DNA (unknown origin). An outline of the steps:
(§5)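 The ratio uses binding constants from UV-vis Scatchard/McGhee–von Hippel titrations. Conditions were 6.7 µM ligand, 25°C, 10 mM MES pH 6.25, 100 mM NaCl, 1 mM EDTA.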

Test [15] can be described thus: Selectivity index, ratio of binding constant K for calf thymus DNA to binding constant K for poly[d(G-C)]2 DNA (unknown origin). An outline of the steps:
as §5

For test [16], the system named is Calf thymus DNA. The test can be described thus: Binding affinity to calf thymus DNA assessed as increase in positive and negative CD bands at 5 to 50 uM at 25 degC by CD spectroscopy. The format is nucleic-acid assay. The conditions noted are these: Bos taurus. The gist of the method:
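Ligand at 5–50 µM was added to 100 µM/bp CT-DNA in 10 mM MES pH 6.25 with 100 mM NaCl and 1 mM EDTA, at 25°C. CD spectra were recorded, including the induced CD region at 320–400 nm.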

Calls of active or inactive are those of the source. The calls are words filed in the database; no cut-off is given here.

For `CN(C)CCCN1C(=O)c2ccc3c4c(ccc(c24)C1=O)C(=O)N(CCCN(C)C)C3=O`, the Activity in test [1] came out at 61%; with Calf thymus DNA [3], 62%; in test [4] it was 60%. Also, the Kd in the test with Calf thymus DNA [2] turned out to be 1.1 s⁻¹; in test [7], 0.3 s⁻¹; in test [13], 2.6 s⁻¹. The values for the K (in test [5]; in the test with Calf thymus DNA [10]; in [12]) were 260000 M⁻¹ s⁻¹, 120000 M⁻¹ s⁻¹ and 84000 M⁻¹ s⁻¹, respectively. Besides, the deltaS in the test on Calf thymus DNA [6] was 0.003 kcal/mol. The deltaH in the test with Calf thymus DNA [8] was -6.7 kcal/mol. Also, the deltaG in the test with Calf thymus DNA [9] is -7.6 kcal/mol. The Ratio with Calf thymus DNA [11] is 0.83.

On to `O=C1NCCCN2CCN(CCCN3C(=O)c4ccc5c6c(ccc(c46)C3=O)C(=O)N(CCCN3CCN(CCCNC(=O)c4ccc1cc4)CC3)C5=O)CC2`, for which the Activity was determined as 2 µM in the test with Nucleic Acid, 61% in test [1], 60% with Calf thymus DNA [3] and 47% in test [4]. Moreover, the Kd turned out to be 0.1 s⁻¹ with Calf thymus DNA [2], 0.003 s⁻¹ in test [7] and 0.15 s⁻¹ in test [13]. Further, the results for the K (in test [5]; in the test on Calf thymus DNA [10]; in test [12]) were 120000 M⁻¹ s⁻¹, 60000 M⁻¹ s⁻¹ and 34000 M⁻¹ s⁻¹, respectively. Besides, the Selectivity Index in [14] and in [15] was 9 throughout. Also, the deltaS with Calf thymus DNA [6] is 0.053 kcal/mol. In addition, in the test with Calf thymus DNA [8], the deltaH was 7.8 kcal/mol. For the same compound, the deltaG with Calf thymus DNA [9] was -8 kcal/mol. Also, the Ratio with Calf thymus DNA [11] came out at 0.72.

In the case of `CN1CCCNC(=O)c2ccc(cc2)C(=O)NCCCN(C)CCCN2C(=O)c3ccc4c5c(ccc(c35)C2=O)C(=O)N(CCC1)C4=O`, the Activity in the test with Nucleic Acid turned out to be 10 µM; in test [1], 61%; with Calf thymus DNA [3], 60%; in test [4] it was 49%. The outcome with Calf thymus DNA [16] was Active. In addition, the Kd with Calf thymus DNA [2] was determined as 1.1 s⁻¹; in [7], 1 s⁻¹; in test [13], 4.2 s⁻¹. Also, the K was found to be 32000 M⁻¹ s⁻¹ in test [5], 120000 M⁻¹ s⁻¹ in the test on Calf thymus DNA [10] and 26000 M⁻¹ s⁻¹ in test [12]. Moreover, in the test on Calf thymus DNA [6], the deltaS was found to be 0.054 kcal/mol. Moreover, the deltaH with Calf thymus DNA [8] came out at 9.2 kcal/mol. Moreover, the deltaG in the test on Calf thymus DNA [9] was -7 kcal/mol. Moreover, the Ratio in the test on Calf thymus DNA [11] was 0.74.

The values above are taken from ChEMBL document CHEMBL3596149, “Thermodynamics and kinetic studies in the binding interaction of cyclic naphthalene diimide derivatives with double stranded DNAs” (Bioorg Med Chem, 2015).
